These results are taken from PubChem BioAssay AID588578 (Sanford-Burnham Center for Chemical Genomics, 2011).

Activity calls are given as the source filed them.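 How the source made its calls: active means IC50 at or below 20 µM; inactive means the rest.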 Where only a bound is given, the exact number is not on record here.

Sequence of Bcl-2-like protein 1 (Homo sapiens) (Q07817 whole entry, looked up): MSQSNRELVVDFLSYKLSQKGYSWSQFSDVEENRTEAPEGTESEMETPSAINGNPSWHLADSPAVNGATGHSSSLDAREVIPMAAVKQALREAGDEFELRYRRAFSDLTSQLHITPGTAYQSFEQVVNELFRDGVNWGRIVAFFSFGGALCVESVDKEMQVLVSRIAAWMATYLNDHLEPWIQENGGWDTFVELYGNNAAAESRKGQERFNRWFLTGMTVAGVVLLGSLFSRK

The experiment addresses Bcl-2-like protein 1 (Homo sapiens) (UniProt Q07817). Description: displacement of Bim BH3 peptide from Bcl-XL – biochemical, fluorescence polarization, GST-Bcl-XL, FITC-Bim, selectivity assay for Bcl-B inhibitor project, SAR follow-up (AID 588578). In a few lines: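 Assay system: Purified GST-Bcl-XL lacking C-terminal transmembrane region, E. coli-expressed | Reagent: FITC-Bim probe peptide | Dosing: Ten doses, twofold serial dilution | Timing: 20 min 4 °C preincubation, 10 min RT tracer binding | Read-out basis: IC50 from sigmoidal non-linear dose-response fit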
(Fluorescence polarisation rises when a labelled molecule tumbles more slowly, as on binding a larger partner.)
Usually IC50 stands for the point on the concentration scale where inhibition reaches its midpoint. With `O=c1c2c(n3cnnc3n1Cc1ccccc1)-c1ccccc1CC21CCCC1`, the IC50 is > 20 µM (inactive).

Regarding `Cc1ccc2c(c1)-c1c(c(=O)n(Cc3ccc(Cl)cc3)c3nnnn13)C1(CCCCC1)C2`, the IC50 is > 20 µM (inactive).

Take `CC1(C)CC(n2c(=S)[nH]c3c(c2=O)C2(CCCC2)Cc2ccccc2-3)CCO1` (stereo not drawn): the IC50 was > 20 µM (inactive).

Turning to `Cc1ccc2c(c1)-c1c(c(=O)n(Cc3ccccc3)c3nnnn13)C(C)(C)C2`, the IC50 is > 20 µM (inactive).

As for `O=c1c2c(-c3ccccc3)n3ncnc3nc2ccn1-c1ccccc1`, the IC50 is > 20 µM (inactive).

For the compound `O=C1CCCC2=C1C(c1cc(Br)ccc1F)n1ncnc1N2` (stereo not drawn), the IC50 was > 20 µM (inactive).

Consider `COc1ccc2c(c1)-c1c(c(=O)n(Cc3ccccc3)c3nnnn13)C(C)(C)C2`, for which the IC50 was > 20 µM (inactive).

As for `C=C(C)Cn1c(=O)c2c(n3nnnc13)-c1ccccc1CC21CCCC1`, the IC50 is > 20 µM (inactive).

Regarding `O=c1[nH]c(CN2CCOCC2)nc2c1C1(CCCC1)Cc1ccccc1-2`, the IC50 was > 20 µM (inactive).

Take `O=c1c2c(n3cnnc3n1Cc1ccc(Cl)cc1)-c1ccccc1CC21CCCC1`: the IC50 is > 20 µM (inactive).

In the case of `Cn1c(=S)[nH]c2c(c1=O)C1(CCCCC1)Cc1ccccc1-2`, the IC50 was > 20 µM (inactive).

In the case of `O=c1c2cnc3nc(-c4ccccc4)nn3c2ccn1CCc1cnc[nH]1`, the IC50 was > 20 µM (inactive).

Consider `O=c1c2c(n3cnnc3n1C1CCCCC1)-c1ccccc1CC21CCCCC1`, for which the IC50 was > 20 µM (inactive).

Regarding `CC1(C)Cc2ccccc2-c2c1c(=O)n(Cc1ccccc1)c1nnnn21`, the IC50 is > 20 µM (inactive).

Consider `O=c1c2c(n3nnnc3n1-c1ccccc1)-c1ccccc1CC21CCCC1`, for which the IC50 is > 20 µM (inactive).

`CC1CC(=O)C2=C(C1)Nc1ncnn1C2c1cccnc1` (stereo not drawn): the IC50 is > 20 µM (inactive).

For `O=c1c2c(n3nnnc3n1Cc1ccc(Cl)cc1)-c1ccccc1CC21CCCC1`, the IC50 is > 20 µM (inactive).

Regarding `c1ccc(OCc2nc3c4c(ncn3n2)-c2ccccc2CC42CCCC2)cc1`, the IC50 is > 20 µM (inactive).

On to `O=c1c2c(n3nnnc3n1Cc1ccccc1)-c1cc(F)ccc1CC21CCCC1`, for which the IC50 was > 20 µM (inactive).

On to `O=c1c2c(n3nnnc3n1Cc1ccc(F)cc1)-c1ccccc1CC21CCCC1`, for which the IC50 is > 20 µM (inactive).

Turning to `COc1ccc(Cn2c(=O)c3c(n4nnnc24)-c2cc(C)ccc2CC3(C)C)cc1`, the IC50 was > 20 µM (inactive).

For the compound `O=c1c2c(nc3n1CCS3)-c1ccccc1CC21CCCCC1`, the IC50 was > 20 µM (inactive).

Turning to `Cc1ccc2c(c1)-c1c(c(=O)n(Cc3ccc(Cl)cc3)c3nncn13)C1(CCCCC1)C2`, the IC50 is > 20 µM (inactive).

`O=c1[nH]c(NCCCO)nc2c1C1(CCCCC1)Cc1ccccc1-2`: the IC50 was > 20 µM (inactive).

Consider `CC1(C)Cc2ccccc2-c2nc3nn[nH]n3c(=O)c21`, for which the IC50 is > 20 µM (inactive).

For the compound `COc1ccc2c(c1)-c1c(c(=O)n(Cc3ccccc3)c3nncn13)C1(CCCC1)C2`, the IC50 was > 20 µM (inactive).

On to `O=c1c2cnc3ncnn3c2ccn1CCc1cnc[nH]1`, for which the IC50 is > 20 µM (inactive).

Consider `O=C1CC(c2ccccc2F)c2c(n3ncnc3[nH]c2=O)N1` (stereo not drawn), for which the IC50 was > 20 µM (inactive).

For `O=c1c2c(n3nnnc3n1Cc1ccccc1)-c1ccccc1CC21CCCC1`, the IC50 was > 20 µM (inactive).

`Cc1ccc2c(c1)-c1c(c(=O)n(Cc3ccccc3)c3nncn13)C(C)(C)C2`: the IC50 is > 20 µM (inactive).

As to `O=c1c2c(n3nnnc3n1Cc1ccccc1)-c1ccccc1CC21CCCCC1`, the IC50 was > 20 µM (inactive).

For the compound `COc1ccc2c(c1)-c1c(c(=O)n(Cc3ccc(Cl)cc3)c3nnnn13)C(C)(C)C2`, the IC50 is > 20 µM (inactive).

Consider `O=c1[nH]c(CN2CCCC2)nc2c1C1(CCCC1)Cc1ccccc1-2`, for which the IC50 was > 20 µM (inactive).

`O=C1CC(c2ccc(F)cc2)CC2=C1C(c1cccc(Cl)c1)n1ncnc1N2` (stereo not drawn): the IC50 is > 20 µM (inactive).

As to `O=c1c2ccccc2nc2n1C1(CCCC1)Cc1ccccc1-2`, the IC50 was > 20 µM (inactive).

Take `O=c1c2c(nc3[nH]ncn13)-c1ccccc1CC21CCCC1`: the IC50 was > 20 µM (inactive).

As to `COc1ccc2c(c1)-c1c(c(=O)n(Cc3ccc(F)cc3)c3nncn13)C(C)(C)C2`, the IC50 was > 20 µM (inactive).

In the case of `COc1ccc(Cn2c(=O)c3c(n4nnnc24)-c2ccccc2CC32CCCC2)cc1`, the IC50 is > 20 µM (inactive).

As for `COc1ccc2c(c1)-c1c(c(=O)n(Cc3ccc(F)cc3)c3nnnn13)C(C)(C)C2`, the IC50 was > 20 µM (inactive).

On to `COc1ccc2c(c1)-c1c(c(=O)n(Cc3ccccc3)c3nnnn13)C1(CCCC1)C2`, for which the IC50 was > 20 µM (inactive).

Take `O=c1c2c(nc3[nH]ncn13)-c1ccccc1CC21CCCCC1`: the IC50 was > 20 µM (inactive).

Regarding `O=c1c2ccccc2nc2n1C1(CCCCC1)Cc1ccccc1-2`, the IC50 was > 20 µM (inactive).

In the case of `Cn1c(NCCO)nc2c(c1=O)C1(CCCCC1)Cc1ccccc1-2`, the IC50 was > 20 µM (inactive).

Turning to `Cc1ccc2c(c1)-c1c(c(=O)n(Cc3ccccc3)c3nnnn13)C1(CCCCC1)C2`, the IC50 is > 20 µM (inactive).

For `O=c1c2c(n3nnnc3n1Cc1ccccc1)-c1cc(F)ccc1CC21CCCCC1`, the IC50 is > 20 µM (inactive).

`C=C(C)Cn1c(=O)c2c(n3cnnc13)-c1ccccc1CC21CCCC1`: the IC50 is > 20 µM (inactive).

Turning to `O=c1c2c(-c3ccccc3)n3ncnc3nc2ccn1-n1cnnc1`, the IC50 was > 20 µM (inactive).

`COc1ccc(Cn2c(=O)c3c(n4cnnc24)-c2cc(C)ccc2CC3(C)C)cc1`: the IC50 was > 20 µM (inactive).

As for `CC1(C)Cc2ccccc2-c2c1c(=O)n(Cc1ccccc1)c1nncn21`, the IC50 was > 20 µM (inactive).

Turning to `COc1ccc2c(c1)-c1c(c(=O)n(Cc3ccc(Cl)cc3)c3nncn13)C(C)(C)C2`, the IC50 was > 20 µM (inactive).

Turning to `Cc1ccc2c(c1)-c1c(c(=O)n(Cc3ccccc3)c3nncn13)C1(CCCCC1)C2`, the IC50 was > 20 µM (inactive).

Consider `COc1ccc2c(c1)-c1c(c(=O)n(Cc3ccccc3)c3nncn13)C(C)(C)C2`, for which the IC50 is > 20 µM (inactive).

Take `COc1ccc2c(c1)-c1c(c(=O)n(Cc3ccc(Cl)cc3)c3nncn13)C1(CCCC1)C2`: the IC50 is > 20 µM (inactive).

Consider `COc1ccc2c(c1)-c1c(c(=O)n(Cc3ccc(Cl)cc3)c3nnnn13)C1(CCCC1)C2`, for which the IC50 is > 20 µM (inactive).

On to `Cc1ccc2c(c1)-c1c(c(=O)n(Cc3ccc(F)cc3)c3nnnn13)C1(CCCCC1)C2`, for which the IC50 was > 20 µM (inactive).

As for `Cc1ccc2c(c1)-c1c(c(=O)n(Cc3ccc(F)cc3)c3nncn13)C1(CCCCC1)C2`, the IC50 is > 20 µM (inactive).

As to `O=c1c2c(n3cnnc3n1Cc1ccccc1)-c1ccccc1CC21CCCCC1`, the IC50 was > 20 µM (inactive).

For `Cn1c(=O)c2c(n3cnnc13)-c1ccccc1CC21CCCC1`, the IC50 was > 20 µM (inactive).
